High-throughput results as filed in PubChem BioAssay.
Shown are actives, neighbours in structure and some others; about 9.6% of the full set was active somewhere.
L major viab: reduces viability of Leishmania major promastigotes. AID 1063. inhibition, % at 10 µM. actives 9% (n = 200,000). resazurin fluorescence viability; in the data active = inhibition above about 50%;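 note: promastigotes grown with compound for 44 hours at 28 °C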
APP 5UTR inh: APP translation inhibition | SH-SY5Y APP 5'UTR-luciferase reporter, luminescence | inhibition, % at 2 µM | actives 0.82% (n = 190,000) | AID 1285;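 active = inhibition above a set limit, derived from the sample mean plus 3 SD, cut at about 45% in these data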
BaF3 parental: parental Ba/F3 viability inhibition as JAK2V617F counter-screen; CellTiter-Glo ATP luminescence; inhibition, % at 5.6 µM; actives 1.1% (n = 220,000); AID 1486;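 active = inhibition above a per-campaign cutoff, the mean inhibition of all tested compounds plus 3 SD, cut at about 27% in these data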;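 note: 0% = DMSO wells and 100% = JAK Inhibitor I control wells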
MT stabilize HCS: microtubule stabilization, imaging screen; HeLa tubulin immunostaining HCS, 24 h; share of cells brighter than vehicle mean+2SD; % tubulin-high responders, % at 10 µM; actives 0.83% (n = 200,000);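 active = plate Z-score above 3 for both tubulin-high and condensed-nucleus cell shares, with cell loss under 80%, at 10 µM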;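 note: anti alpha tubulin signal scored within the nucleus-defined area of each cell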
Ba/F3 V617F tox: loss of viability in JAK2V617F-driven Ba/F3 cells. Ba/F3 EpoR-JAK2V617F viability, ATP luminescence. inhibition, % at 5.6 µM. actives 1.1% (n = 220,000). AID 1446;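 active = inhibition above the campaign mean plus 3 SD over all tested compounds, cut at about 24% in these data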;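 note: cytokine-independent growth of Ba/F3 cells driven by EpoR plus mutant JAK2; 0% = DMSO-treated cells and 100% = JAK inhibitor I control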
b-catenin transl: modulators of beta-catenin nuclear translocation; AID 1665; actives 0.3% (n = 190,000); nuclear translocation activity, % at 5 µM; HeLa beta-catenin nuclear translocation, immunofluorescence imaging;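 active = nuclear translocation activity above 50% at 5 µM, with a well cell count of 50 or more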;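 note: per-cell ratio of nuclear to cytoplasmic median beta-catenin stain intensity; plate controls were DMSO negative control for no effect and GSK-3 inhibitor IX positive control for full effect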
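Test system: human HeLa cell line; Doses: 5 µM primary, 0.02–20 µM confirmation; Incubation: 24 h compound exposure, 37°C; Detection: beta-catenin immunofluorescence imaging with DAPI; Read-out: beta-catenin nuclear/cytoplasmic ratio, % activation.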
The depositor's hits bear a star.

`CCn1c(=O)cc(OCC(=O)NCc2cccs2)c2ccccc21` gave L major viab 1, APP 5UTR inh -16, BaF3 parental 5, MT stabilize HCS 3, Ba/F3 V617F tox 1 and b-catenin transl 0.
`CCCCNCC#CCOc1cc(C)ccc1C(C)C` gave L major viab 95*, APP 5UTR inh 0, BaF3 parental 5, MT stabilize HCS 6, Ba/F3 V617F tox 2 and b-catenin transl 0.
COC(=O)c1ccc(C(=O)N(CCN(C)C)c2nc3c(Cl)cccc3s2)cc1 was read as L major viab 16, APP 5UTR inh 0, BaF3 parental 1, MT stabilize HCS 3, Ba/F3 V617F tox 0 and b-catenin transl 0.
CCN(CC)CCNc1ncnc2c1sc1nc(N3CCOCC3)c3c(c12)CC(C)(C)SC3 was read as L major viab 100*, APP 5UTR inh -8, BaF3 parental 11, MT stabilize HCS 4, Ba/F3 V617F tox 19 and b-catenin transl 5.
For CCOC(=O)c1c(-c2ncc(C(F)(F)F)cc2Cl)noc1C the results were L major viab -2, APP 5UTR inh -4, BaF3 parental 4, MT stabilize HCS 3, Ba/F3 V617F tox 0 and b-catenin transl -4.
Cc1ccc(-n2c(CCc3ccccc3)nnc2SCC(=O)NCc2ccccc2)cc1C was read as L major viab 54*, BaF3 parental 3, MT stabilize HCS 1 and Ba/F3 V617F tox 0.
Screening Cc1nn2c(-c3ccncc3)ccnc2c1Br returned L major viab 7, APP 5UTR inh -23, BaF3 parental 1, MT stabilize HCS 4, Ba/F3 V617F tox -1 and b-catenin transl 2.
For Cc1nc(C(=O)O)nn1-c1cc(Cl)ccc1Cl the results were L major viab -3, APP 5UTR inh 1, BaF3 parental 5, MT stabilize HCS 3, Ba/F3 V617F tox -1 and b-catenin transl 0.
`COC(=O)[C@@]1(Cc2ccccc2)[C@H]2c3cc(C(=O)N4CCCC4)n(Cc4ccsc4Br)c3C[C@H]2CN1C(=O)c1ccccc1` gave L major viab 54*, APP 5UTR inh -8, BaF3 parental 1, MT stabilize HCS 8, Ba/F3 V617F tox -4 and b-catenin transl -5.
For COc1ccc2c(c1)[nH]c1c(N3CCSCC3)ncnc12 the results were BaF3 parental 4, Ba/F3 V617F tox -2 and b-catenin transl 1.
Screening CC(C)CC(=O)N1CCC(N2CCN(c3ccccc3)CC2)CC1 returned L major viab 90*, APP 5UTR inh 2, BaF3 parental 5, MT stabilize HCS 0, Ba/F3 V617F tox -2 and b-catenin transl -3.
Screening S=C(Nc1cccc(Cl)c1Cl)N1CCC2(CC1)OCCO2 returned L major viab -4, APP 5UTR inh -10, BaF3 parental 30*, MT stabilize HCS 1, Ba/F3 V617F tox 3 and b-catenin transl -2.
`CC(C)OCCCNC(=O)CNC(=O)c1ccc(Cl)c(Cl)c1` gave L major viab -2, APP 5UTR inh 1, BaF3 parental 3, MT stabilize HCS 5, Ba/F3 V617F tox 3 and b-catenin transl -1.
For COC(=O)C1=C(N)OC2=C(C(=O)CC(C)(C)C2)C1c1cccnc1 (centres undefined) the results were L major viab 50*, APP 5UTR inh 7, BaF3 parental 3, MT stabilize HCS 3 and Ba/F3 V617F tox 2.
Screening COc1ccc(OCC(O)CNc2ccc(Br)cc2)cc1 (centres undefined) returned L major viab 1, APP 5UTR inh 13, BaF3 parental 5, MT stabilize HCS 3 and Ba/F3 V617F tox 2.
Cc1cccc(N(C(=O)c2csnn2)C(C(=O)NC(C)(C)C)c2cccs2)c1 (centres undefined) was read as L major viab -1, APP 5UTR inh -19, BaF3 parental 6, MT stabilize HCS 1, Ba/F3 V617F tox -2 and b-catenin transl 1.
For O=C(COc1ccccc1)NC1CCCc2ccccc21 (centres undefined) the results were L major viab 51*, APP 5UTR inh -15, BaF3 parental 1, MT stabilize HCS 4 and Ba/F3 V617F tox -3.
For CC(C)n1nc(C(=O)Nc2ccccc2N2CCOCC2)c2ccccc2c1=O the results were L major viab 87*, APP 5UTR inh 3, BaF3 parental -9, MT stabilize HCS 4 and Ba/F3 V617F tox 2.
`COC(=O)c1c(NC(=O)C2CC2)sc(C(=O)Nc2ccccc2)c1C` gave L major viab 14, APP 5UTR inh -33, BaF3 parental 6, MT stabilize HCS 6, Ba/F3 V617F tox 2 and b-catenin transl -2.
`C[N+]1(CC(O)COCC2COc3ccccc3O2)CCOCC1` (centres undefined) gave L major viab -7, APP 5UTR inh -11, BaF3 parental 4, MT stabilize HCS 2, Ba/F3 V617F tox 2 and b-catenin transl 2.
Screening Cc1cc(N2CCCCC2)nc2ccc(NC(=O)c3ccc(Br)o3)cc12 returned L major viab 94*, APP 5UTR inh -17, BaF3 parental 3, MT stabilize HCS 1 and Ba/F3 V617F tox -1.
O=C(N/N=C/c1ccccn1)c1ccc(NC(=O)c2cccc([N+](=O)[O-])c2)cc1 was read as L major viab 25, APP 5UTR inh -26, BaF3 parental 3, MT stabilize HCS 5, Ba/F3 V617F tox -2 and b-catenin transl 3.
For O=C(N/N=C/c1sc(N2CCOCC2)nc1-c1ccccc1)c1ccccc1Cl the results were L major viab 2, APP 5UTR inh -15, BaF3 parental 6, MT stabilize HCS 4, Ba/F3 V617F tox 0 and b-catenin transl 0.
For Cc1cccc(C)c1NC(=S)N1CCCN(Cc2ccc(F)cc2)C1 the results were L major viab 73*, APP 5UTR inh -2, BaF3 parental 1, MT stabilize HCS 3, Ba/F3 V617F tox -1 and b-catenin transl 0.
COc1ccc(C2(O)CN(c3ccc(C)cc3)C3=[N+]2CCCC3)cc1 (centres undefined) was read as L major viab -1, APP 5UTR inh 2, BaF3 parental 34*, MT stabilize HCS 2, Ba/F3 V617F tox 17 and b-catenin transl 0.
For O=[N+]([O-])c1ccc(/C=N/N=C/c2ccc([N+](=O)[O-])o2)o1 the results were L major viab 100*, APP 5UTR inh 94*, BaF3 parental -2, MT stabilize HCS 3, Ba/F3 V617F tox 3 and b-catenin transl 4.
`OC(CNC1CCCC1)COc1ccc(-c2ccccc2)cc1` (centres undefined) gave L major viab 98*, APP 5UTR inh -20, BaF3 parental 6, MT stabilize HCS 2, Ba/F3 V617F tox 3 and b-catenin transl 1.
`O=C(N/N=C/c1ccc(Cl)cc1)c1sccc1OCc1ccc(F)cc1` gave L major viab 85*, BaF3 parental 47*, MT stabilize HCS 19*, Ba/F3 V617F tox 72* and b-catenin transl 0.
